Measurements from different studies.
Protocols differ between the studies behind these lines.
Target: Myosin light chain kinase (MYLK3, Homo sapiens, UniProt Q32MK0)
One construct used (Q32MK0 1-819): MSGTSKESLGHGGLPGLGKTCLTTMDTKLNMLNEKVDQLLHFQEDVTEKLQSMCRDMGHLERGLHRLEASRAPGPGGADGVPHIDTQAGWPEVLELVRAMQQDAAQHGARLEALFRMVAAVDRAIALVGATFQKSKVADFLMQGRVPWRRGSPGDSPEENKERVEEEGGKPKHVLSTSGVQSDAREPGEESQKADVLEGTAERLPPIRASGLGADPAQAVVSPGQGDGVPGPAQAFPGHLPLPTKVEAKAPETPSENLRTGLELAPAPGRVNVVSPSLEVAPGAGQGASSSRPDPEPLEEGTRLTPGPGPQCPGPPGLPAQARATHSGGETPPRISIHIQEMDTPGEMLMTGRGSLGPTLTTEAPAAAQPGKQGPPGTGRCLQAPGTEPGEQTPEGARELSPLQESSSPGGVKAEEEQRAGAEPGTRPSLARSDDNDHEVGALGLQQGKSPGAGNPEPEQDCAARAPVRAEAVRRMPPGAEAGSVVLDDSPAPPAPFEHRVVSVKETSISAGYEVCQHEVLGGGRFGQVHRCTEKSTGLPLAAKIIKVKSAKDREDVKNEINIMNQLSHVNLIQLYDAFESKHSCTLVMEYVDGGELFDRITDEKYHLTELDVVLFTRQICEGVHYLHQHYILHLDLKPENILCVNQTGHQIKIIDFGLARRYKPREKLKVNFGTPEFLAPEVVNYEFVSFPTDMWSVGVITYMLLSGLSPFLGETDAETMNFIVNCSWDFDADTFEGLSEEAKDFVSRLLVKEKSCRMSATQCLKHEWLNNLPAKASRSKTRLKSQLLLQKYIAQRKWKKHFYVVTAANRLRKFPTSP

| SMILES | assay | conditions | remaining binding [%] |
| --- | --- | --- | --- |
| N[C@@H]1CCN(c2nccc(-c3cnn4ncccc34)n2)C1 | binding | 1 µM | 100 |
| O=C(c1ccc(Nc2ncc(Cl)c(-c3ccc(Cl)s3)n2)cc1)N1CCC(N2CCCC2)CC1 | binding, competition with immobilised ligand | 1 µM | 6.7 |
| COc1ccc2c(c1)O[C@H](c1ccc(OC)c(OC)c1)C[C@@H]2NC(=O)C1(c2ccc3c(c2)OC(F)(F)O3)CC1 | cell-free assay, competition with immobilised ligand | 1 µM | 95 |
| C[C@@H](c1ccc(-n2cnc3c(N)ncnc32)cc1)N1CCc2nn(C)c(Cc3ccccc3)c2C1=O | binding, competition with immobilised ligand | 0.1 µM | 100 |
| Cc1cnc(Nc2ccc(C(=O)N3CCC(N4CCCC4)CC3)cc2)nc1-c1cc2ccccc2s1 | binding, competition with immobilised ligand | 1 µM | 5.1 |
| NS(=O)(=O)c1cc(NC(=O)Cc2ccccc2)ccc1Oc1cccc(Cl)c1 | cell-free assay, competition with immobilised ligand | 1 µM | 89 |
| CN(c1nccc(-c2cnn3ncccc23)n1)C1CC1 | binding | 1 µM | 100 |
| c1cncc(-c2cccc(Nc3nccc(NC4CCCCC4)n3)c2)c1 | binding, competition with immobilised ligand | 10 µM | 100 |
| Nc1ncc2c(n1)-c1c([nH]c3ccc(C#CC4CC4)cc13)CCCC2 | binding, competition with immobilised ligand | 1 µM | 91 |
| O=C(Nc1cccnn1)N1CCC(=Cc2cccc(Oc3ccc(C(F)(F)F)cn3)c2)CC1 | cell-free assay, competition with immobilised ligand | 1 µM | 100 |
| O=C(NCC1CCOCC1)c1n[nH]cc1NC(=O)c1c(F)cccc1F | binding, competition with immobilised ligand | 1 µM | 100 |
| CN(C)c1nccc(-c2cnc3ncccn23)n1 | binding | 1 µM | 100 |
| CCS(=O)(=O)c1cc2cc(C[C@](O)(CC(C)(C)c3ccc(F)cc3C(N)=O)C(F)(F)F)[nH]c2cn1 | cell-free assay, competition with immobilised ligand | 1 µM | 74 |
| CN(C)c1ncc(F)c(-c2cnn3ncccc23)n1 | binding | 1 µM | 77 |
| Cn1nc(C(=O)NCc2ccc(C(=O)O)cc2)cc1-c1ccc2[nH]ccc2c1 | cell-free assay, competition with immobilised ligand | 0.1 µM | 100 |
| O=C(NCCCN1CCOCC1)c1ccc(Nc2ncc(Cl)c(-c3ccc(Cl)s3)n2)cc1 | binding, competition with immobilised ligand | 1 µM | 7.9 |
| CC1CCCN1c1nccc(-c2cnn3ncccc23)n1 (centres unmarked) | binding | 1 µM | 100 |
| COc1cnc(Nc2cccc(S(N)(=O)=O)c2)nc1N1CCN(c2ccccc2)CC1 | binding, competition with immobilised ligand | 1 µM | 97 |
| CS(=O)(=O)NCC[C@H](NC(=O)c1cncc2c1cnn2-c1ccc(F)cc1)c1ccnc(S(C)(=O)=O)c1 | cell-free assay, competition with immobilised ligand | 1 µM | 100 |
| C[C@H]1CCN(c2nccc(-c3cnn4ncccc34)n2)C1 | binding | 1 µM | 98 |
